# Like-named read-outs stand apart in the source and are kept apart here.
# Tests used:
# [1] = assay type: in vivo, human
# In short: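 Randomized, double-blind, placebo-controlled study in DSM-IV schizophrenia patients (18–55 y, clinically stable, on one antipsychotic). Plasma AUC0−∞, Cmax and tmax taken on day 1, and AUCtau,ss, Cmax,ss and tmax,ss at steady state (day 14). Dose proportionality was fitted by log-log linear regression.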
# [2] = test system: patients with mild-to-moderate schizophrenia; experiment: Safety and tolerability; assay type: in vivo, human
# In short: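 Patients were randomized 1:1:1:1 to oral test compound (25, 50 or 100 mg) or placebo once daily for 14 days, double-blind. Assessments were AEs, vital signs, 12-lead ECG, clinical laboratory tests, physical examination, CGI-I, PANSS, C-SSRS, Snellen visual acuity and Ishihara colour vision. End-of-treatment visit came 7–14 days after the last dose. All dosed patients were included, and results were summarized descriptively.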
# [3] = test system: rat hippocampal slices; settings: application to rat hippocampal slices; cited from earlier work
# [4] = test system: cGMP; settings: cited from earlier work
# [5] = test system: memory performance; settings: cited from earlier work
# [6] = healthy male volunteers, single oral dose; cited from earlier work
# [7] = test system: cGMP; settings: healthy male volunteers, single oral dose; cited from earlier work
# [8] = test system: healthy male volunteers; settings: cited from earlier work
# [9] = test system: patients with mild-to-moderate probable Alzheimer's disease; settings: cited from earlier work
# [10] = steady state vs single dose, 25 to 100 mg
# [11] = phase II placebo-controlled study
compound,measurement,setting,value
O=c1[nH]c(Cc2ccccn2)nc2c1cnn2C1CCOCC1 [BI 409306],dose proportionality of exposure,[1]; 25- to 100-mg dose range,dose-proportional from 50 to 100 mg
same,gCV% of exposure (inter-individual variability),[1]; CYP2C19 µM predicted phenotype,154%
same,gCV% of exposure (inter-individual variability),[1]; CYP2C19 EM predicted phenotype,152%
same,gCV% of exposure (inter-individual variability),[1]; CYP2C19 IM predicted phenotype,48.4%
same,exposure by CYP2C19 predicted phenotype,"[1]; IM, EM, UM patients","highest in patients with the CYP2C19 IM predicted phenotype, followed by EM and UM patients"
same,half-life,"[1]; human, plasma, oral",1.1 to 1.85 h
same,"gCV of AUC0−∞ (inter-individual variability), range over dose groups",[1]; single dose,98.4% to 108%
same,"gCV of C max (inter-individual variability), range over dose groups",[1]; single dose,73.3% to 106%
same,time to reach C max,"[1]; single dose, across 25, 50, 100 mg",30 to 45 min
same,"gCV of AUCtau,ss (inter-individual variability), range over dose groups",[1]; steady state,86.8% to 112%
same,"gCV of C max,ss (inter-individual variability), range over dose groups",[1]; steady state,74.4% to 90.9%
same,"accumulation ratio AUC, range over dose groups",[1]; [10],0.758–1.13
same,"accumulation ratio C max, range over dose groups",[1]; [10],0.768–1.40
same,mean change from baseline in total PANSS score,"[2]; 25 mg qd, day 7",−0.1
same,mean change from baseline in total PANSS score,"[2]; 25 mg qd, day 13",2.3
same,"mild suicidal ideation after treatment initiation (C-SSRS score = 1), patients",[2]; 50 mg qd,one patient
same,mean change from baseline in total PANSS score,"[2]; 50 mg qd, day 7",−0.2
same,mean change from baseline in total PANSS score,"[2]; 50 mg qd, day 13",0.0
same,mean change from baseline in total PANSS score,"[2]; 100 mg qd, day 7",−1.4
same,mean change from baseline in total PANSS score,"[2]; 100 mg qd, day 13",−3.6
same,effect on mean pupil diameter relative to placebo,"[2]; 25, 50, 100 mg qd",negligible effect
same,"CGI-I, overall disease status","[2]; 25, 50, 100 mg qd 14 days",no change or minimal improvement
same,"changes in laboratory parameters, vital signs, or ECGs","[2]; 25, 50, 100 mg qd 14 days",No clinically relevant or dose-related changes
same,"deaths, serious AEs, discontinuation due to AEs","[2]; 25, 50, 100 mg qd 14 days","no deaths, serious AEs or discontinuation due to AEs"
same,intensity of AEs,"[2]; 25, 50, 100 mg qd 14 days",mild
same,tolerability,"[2]; 25, 50, 100 mg qd 14 days",well tolerated
same,color discrimination (Ishihara plates),[2]; all treatment groups,normal at maximum time points in all the patients
same,effect on long-term potentiation (LTP),[3],significant enhancement of long-term potentiation
same,cGMP in rat cerebrospinal fluid (CSF) and prefrontal cortex,[4],dose-dependent increase
same,memory performance,[5],improved memory performance
same,maximum concentration in CSF as % of the maximum plasma concentration,[6],28.31%
same,cGMP in the CSF,[7],dose- and concentration-dependent increase
same,frequency of eye disorders,[8]; healthy male Chinese and Japanese subjects receiving BI 409306,29.8%
same,time to resolution of visual AEs / eye disorders,[8]; healthy male volunteers,1 to 2 h
C[C@@H]1CN(Cc2ncccn2)C[C@H]1c1nc2c(cnn2C2CCOCC2)c(=O)[nH]1 [PF-04447943],"efficacy vs placebo in cognition, behavior, clinician-rated global change",[9]; 12-week treatment,not more effective than placebo
same,estimated median exposure relative to the IC50,[9]; [11],remained above the IC50 for the entire dosing duration
same,maximal concentrations relative to the IC50,[9]; [11],approximately five times the IC50

# Source: article PMC5990500 (Neurology and Therapy, 2017)
